target: T1, Melanin-concentrating hormone receptor 1 (Homo sapiens, UniProt Q99705); experiment: Inhibition of MCH-mediated calcium release by CHO cells expressing human MCH-R1; format: functional, cell-based
T1 sequence (Q99705 whole entry): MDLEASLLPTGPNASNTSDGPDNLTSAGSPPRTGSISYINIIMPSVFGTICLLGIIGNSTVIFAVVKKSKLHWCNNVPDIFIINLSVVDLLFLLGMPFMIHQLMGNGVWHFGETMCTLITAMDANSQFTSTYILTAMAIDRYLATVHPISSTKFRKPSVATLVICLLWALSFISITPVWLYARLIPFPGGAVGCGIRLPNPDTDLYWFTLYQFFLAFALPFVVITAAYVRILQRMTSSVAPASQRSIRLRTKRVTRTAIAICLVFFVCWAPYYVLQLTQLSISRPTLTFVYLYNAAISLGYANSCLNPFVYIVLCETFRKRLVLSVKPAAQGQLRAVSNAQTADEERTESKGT

| SMILES | IC50 |
| --- | --- |
| COc1cc(OC)cc(C(=O)NC2CCN(Cc3ccc4ccccc4c3)CC2)c1 | 62 nM |
| O=C(NC1CCN(Cc2ccc3ccccc3c2)CC1)c1ccc(F)c(F)c1 | 52 nM |
| COc1cc(OC)cc(C(=O)N[C@@H]2CCN(Cc3ccc4ccccc4c3)C2)c1 | 18 nM |

The remaining lines, values ahead:

| IC50 | SMILES |
| --- | --- |
| 109 nM | O=C(NC1CCN(Cc2ccc3cc(F)ccc3c2)CC1)c1ccccc1 |
| 42 nM | COc1cc(OC)cc(C(=O)N[C@@H]2CCN(C/C=C/c3ccccc3)C2)c1 |
| 948 nM | O=C(NC1CCN(Cc2ccc3ccccc3c2)CC1)c1ccccc1 |

target: T1, Melanin-concentrating hormone receptor 1; experiment: Binding activity against human MCH-R1
In short: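 Whole-cell competition binding in HEK-293 cells overexpressing MCH-R1 (SLC-1). Cells were incubated with varying compound concentrations plus 25 nM europium-labelled MCH, then washed free of unbound label, and residual bound europium-MCH was quantified. Non-specific binding was defined with unlabelled MCH. Values are means of at least two experiments unless indicated otherwise.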

| SMILES | Ki |
| --- | --- |
| COc1cc(OC)cc(C(=O)NC2CCN(CC3CCc4ccccc4C3)CC2)c1 (centres undefined) | 136 nM |
| COc1cc(OC)cc(C(=O)NC2CCN(Cc3ccc4ccccc4n3)CC2)c1 | 625 nM |
| COc1cc(OC)cc(C(=O)NC2CCN(C(C)c3ccc4ccccc4c3)CC2)c1 (centres undefined) | 25 nM |
| CCOc1cc(OCC)cc(C(=O)NC2CCN(Cc3ccc4ccccc4c3)CC2)c1 | 56 nM |
| COc1cc(OC)cc(C(=O)N(C)C2CCN(Cc3ccc4ccccc4c3)CC2)c1 | 169 nM |
| COc1cc(OC)cc(C(=O)N[C@@H]2CCN(C(C)c3ccc4ccccc4c3)C2)c1 (some centres undefined) | 12 nM |
| COc1cc(OC)cc(C(=O)NC2CCN(Cc3ccc4ccccc4c3)CC2)c1 | 27 nM |
| O=C(NC1CCN(Cc2ccc3ccccc3c2)CC1)c1cc(F)cc(F)c1 | 65 nM |
| COc1cccc(C(=O)N[C@@H]2CCN(Cc3ccc4ccccc4c3)C2)c1 | 67 nM |
| O=C(NC1CCN(Cc2ccc3ccccc3c2)CC1)c1ccc(F)c(F)c1 | 18 nM |
| COc1cc(OC)cc(C(=O)N[C@@H]2CCN(Cc3ccc4ccccc4c3)C2)c1 | 7 nM |
| O=C(NCc1ccc(F)c(F)c1)[C@H]1[C@@H]2CN(Cc3ccc4ccccc4c3)C[C@@H]21 | 40 nM |
| COc1cc(OC)cc(C(=O)NCCCNCc2ccc3ccccc3c2)c1 | > 100000 nM |
| O=C(NC1CCN(Cc2ccc3ccccc3c2)CC1)c1cc(F)c(F)c(F)c1 | 9 nM |
| COc1cc(OC)cc(C(=O)N[C@@H]2CCN(Cc3ccc4ccccc4c3)C[C@H]2C)c1 | 133 nM |
| COc1cc(OC)cc(C(=O)NC2(C)CCN(Cc3ccc4ccccc4c3)CC2)c1 | 86 nM |
| COc1cc(OC)cc(C(=O)NC2CCCN(Cc3ccc4ccccc4c3)C2)c1 (centres undefined) | > 100000 nM |
| COc1cc(OC)cc(C(=O)NC2CCN(CC[C@H](O)c3ccccc3)CC2)c1 | 505 nM |
| COc1cc(OC)cc(C(=O)N[C@@H]2CCN(Cc3ccc4ccccc4c3)C[C@@H]2C)c1 | 170 nM |
| COc1cc(OC)cc(C(=O)NC2CCN(Cc3cc4ccccc4n3C)CC2)c1 | 142 nM |
| COc1cc(OC)cc(C(=O)N[C@@H]2CCN(Cc3ccccc3)C2)c1 | 8070 nM |
| O=C(NC1CCN(Cc2ccc3ccccc3c2)CC1)c1cccc(O)c1 | 570 nM |
| COc1cccc(C(=O)NC2CCN(Cc3ccc4ccccc4c3)CC2)c1 | 29 nM |
| COc1cc(OC)cc(C(=O)NC2CCN(Cc3ccc4cc(OC)ccc4c3)CC2)c1 | 99 nM |
| O=C(NC1CCN(Cc2ccc3ccccc3c2)CC1)c1ccc(F)cc1 | 36 nM |
| COc1cc(OC)cc(C(=O)N[C@@H]2CCN(C(C)/C=C/c3ccccc3)C2)c1 (some centres undefined) | 23 nM |

Continued, values first:

| Ki | SMILES |
| --- | --- |
| 12 nM | COc1cc(OC)cc(C(=O)NC2CCN(C/C=C/c3ccccc3)CC2)c1 |
| > 100000 nM | COc1cc(OC)cc(C(=O)NC2CCN(CCCc3ccccc3)CC2)c1 |
| 286 nM | COc1cc(C(=O)NC2CCN(Cc3ccc4ccccc4c3)CC2)cc(OC)c1OC |
| 302 nM | COc1cc(OC)cc(C(=O)NC2CCN(Cc3ccccc3)CC2)c1 |
| 125 nM | O=C(NC1CCN(Cc2ccc3cc(F)ccc3c2)CC1)c1ccccc1 |
| 32 nM | COc1cc(OC)cc(C(=O)NC2CCN(Cc3ccc4cc(F)ccc4c3)CC2)c1 |
| 62 nM | COc1cc(C(=O)N[C@@H]2CCN(Cc3ccc4ccccc4c3)C2)ccc1F |
| 1000 nM | COc1ccc(C(=O)NC2CCN(Cc3ccc4ccccc4c3)CC2)cc1OC |
| 17 nM | COc1cc(OC)cc(C(=O)N[C@@H]2CCN(C/C=C/c3ccccc3)C2)c1 |
| 347 nM | O=C(NC1CCN(Cc2ccc3ccccc3c2)CC1)c1ccccc1 |
| 13 nM | COc1cc(C(=O)NC2CCN(Cc3ccc4ccccc4c3)CC2)ccc1F |
| > 100000 nM | O=C(NCc1ccc(F)c(F)c1)[C@@H]1[C@@H]2CN(Cc3ccc4ccccc4c3)C[C@@H]21 |
| 232 nM | O=C(NC1CCN(Cc2ccc3ccccc3c2)CC1)c1ccc(Cl)cc1 |
| 125 nM | CN(C)c1cccc(C(=O)NC2CCN(Cc3ccc4ccccc4c3)CC2)c1 |
| 484 nM | COc1cc(OC)cc(C(=O)N[C@H]2CCN(Cc3ccc4ccccc4c3)C2)c1 |
| 205 nM | COc1cc(OC)cc(C(=O)NC2CCN(Cc3ccc(Cl)c(Cl)c3)CC2)c1 |
| > 100000 nM | COc1cc(OC)cc(C(=O)NC2CC(C)(C)N(Cc3ccc4ccccc4c3)C(C)(C)C2)c1 |

Reference: ChEMBL document CHEMBL1137269, “Identification of substituted 4-aminopiperidines and 3-aminopyrrolidines as potent MCH-R1 antagonists for the treatment of obesity” (Bioorg Med Chem Lett, 2006)
